Tests used:
[1] = Antiproliferative activity against human HCT116 cells assessed as inhibition of cell viability after 72 hrs by MTT assay; type: functional, cell-based; details: HCT-116, 72 h
[2] = Antiproliferative activity against human MCF7 cells assessed as inhibition of cell viability after 72 hrs by MTT assay; type: functional, cell-based; details: MCF7, 72 h
[3] = Antiproliferative activity against human HepG2 cells assessed as inhibition of cell viability after 72 hrs by MTT assay; type: functional, cell-based; details: HepG2, 72 h
[4] = target: T1, Histone-lysine N-methyltransferase EHMT2 (Homo sapiens, UniProt Q96KQ7); test: Inhibition of G9a (unknown origin) using biotinylated-histone H3 (1 to 21 residues)/S-adenosyl-methionine as substrate/methyl donor after 3 hrs by AlphaScreen assay
T1 sequence (Q96KQ7 whole entry): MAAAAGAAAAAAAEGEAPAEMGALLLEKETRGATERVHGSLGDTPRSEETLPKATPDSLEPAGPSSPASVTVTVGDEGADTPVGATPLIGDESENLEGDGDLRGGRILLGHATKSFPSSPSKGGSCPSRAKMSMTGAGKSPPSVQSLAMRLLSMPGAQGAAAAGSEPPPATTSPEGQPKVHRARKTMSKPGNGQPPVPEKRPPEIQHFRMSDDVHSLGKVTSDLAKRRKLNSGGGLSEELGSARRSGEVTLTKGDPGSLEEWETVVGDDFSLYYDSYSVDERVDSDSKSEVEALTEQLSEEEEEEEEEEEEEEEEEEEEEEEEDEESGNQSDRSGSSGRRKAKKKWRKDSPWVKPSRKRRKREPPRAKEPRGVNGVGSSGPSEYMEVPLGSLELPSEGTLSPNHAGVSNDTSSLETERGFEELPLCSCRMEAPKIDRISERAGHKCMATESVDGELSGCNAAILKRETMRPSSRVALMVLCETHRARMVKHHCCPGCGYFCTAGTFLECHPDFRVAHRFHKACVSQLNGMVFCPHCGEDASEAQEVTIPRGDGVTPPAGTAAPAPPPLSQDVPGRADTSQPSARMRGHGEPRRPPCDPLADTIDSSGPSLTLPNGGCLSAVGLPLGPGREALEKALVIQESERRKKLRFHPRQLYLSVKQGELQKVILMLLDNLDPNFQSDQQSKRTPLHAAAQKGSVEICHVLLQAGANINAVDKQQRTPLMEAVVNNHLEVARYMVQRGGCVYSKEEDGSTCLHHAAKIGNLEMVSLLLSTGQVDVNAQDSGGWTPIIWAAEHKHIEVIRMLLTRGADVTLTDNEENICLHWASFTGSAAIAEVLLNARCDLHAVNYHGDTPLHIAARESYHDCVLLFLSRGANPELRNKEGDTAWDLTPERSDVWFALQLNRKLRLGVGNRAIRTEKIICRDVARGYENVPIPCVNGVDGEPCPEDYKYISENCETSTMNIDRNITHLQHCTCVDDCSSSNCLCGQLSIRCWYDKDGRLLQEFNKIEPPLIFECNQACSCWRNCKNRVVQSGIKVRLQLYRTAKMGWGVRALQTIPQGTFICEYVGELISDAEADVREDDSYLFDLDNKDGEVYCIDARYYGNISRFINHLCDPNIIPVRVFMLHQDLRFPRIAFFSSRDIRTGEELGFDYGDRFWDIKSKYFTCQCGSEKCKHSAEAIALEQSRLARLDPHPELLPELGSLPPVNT
Summary of the method: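 AlphaScreen G9a assay. Compounds were first screened at 10 µM. IC50 came from concentration-response curves of ten escalating concentrations (0.1 nM–10 µM), using two independent experiments, reported as mean ± SD.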

[5] = target: T1, Histone-lysine N-methyltransferase EHMT2; test: Inhibition of G9a (unknown origin)

Row | Structure (SMILES) | IC50 [1] | IC50 [2] | IC50 [3] | IC50 [4] | EC50 [5]
1 | COc1ccc(Nc2cc(N3CCCC3)c3noc4c3c2C(=O)c2ccccc2-4)cc1 | > 200 µM | > 200 µM | 66.7 µM |  | 
2 | CN(C)CCNc1cc(N(C)C)c2noc3c2c1C(=O)c1ccccc1-3 | 30.7 µM | 16.6 µM | 12.3 µM | 3.47 µM | 
3 | CN1CCCN(c2cc(NCCN3CCCCC3)c3c4c(onc24)-c2ccccc2C3=O)CC1 | 3.96 µM | 5.08 µM | 6.21 µM | 2.49 µM | 
4 | COc1cc2c(NC3CCN(C(C)C)CC3)nc(C3CCCCC3)nc2cc1OCCCN1CCCC1 | 3.35 µM | 6.99 µM | 3.7 µM |  | 
5 | CN(C)CCNc1cc(N2CCCCC2)c2noc3c2c1C(=O)c1ccccc1-3 | 25.4 µM | 10.3 µM | 15.6 µM | 3.75 µM | 
6 | O=C1c2ccccc2-c2onc3c(N4CCCC4)cc(NCCN4CCCC4)c1c23 | 7.46 µM | 10.8 µM | 24.9 µM | 1.22 µM | 
7 | CN(C)CCNc1cc(N2CCN(C)CC2)c2noc3c2c1C(=O)c1ccccc1-3 | 18.2 µM | 10.8 µM | 28.6 µM | 4.84 µM | 
8 | CN(C)c1cc(NCCN2CCCC2)c2c3c(onc13)-c1ccccc1C2=O | 6.99 µM | 28 µM | 24.9 µM | 3.87 µM | 
9 | O=C1c2ccccc2-c2onc3c(N4CCN(c5ncccn5)CC4)cc(NCCN4CCCC4)c1c23 | 3.36 µM | 4.06 µM | 3.1 µM | 4.57 µM | 
10 | CN(C)c1cc(NCCCN2CCCC2)c2c3c(onc13)-c1ccccc1C2=O | 11.3 µM | 8.61 µM | 16.9 µM | 2.98 µM | 
11 | COc1ccc(Nc2cc(N3CCN(C)CC3)c3noc4c3c2C(=O)c2ccccc2-4)cc1 | 140 µM | > 200 µM | > 200 µM | 39.2 µM | 
12 | O=C1c2ccccc2-c2onc3c(N4CCN(c5ccccc5)CC4)cc(NCCN4CCCC4)c1c23 | 4.28 µM | 3.77 µM | 10.8 µM | 3.22 µM | 
13 | CN(C)CCNc1cc(N2CCCC2)c2noc3c2c1C(=O)c1ccccc1-3 | 52.9 µM | 17.6 µM | 20.5 µM | 5.97 µM | 
14 | COC(=O)c1ccc2c(c1)nc(NC(=O)c1ccccc1)n2CCCc1ccccc1 |  |  |  |  | 5 µM
15 | CN(C)CCNc1cc(N2CCN(c3ncccn3)CC2)c2noc3c2c1C(=O)c1ccccc1-3 | 4.39 µM | 4.31 µM | 9.14 µM | 3.84 µM | 
16 | CCN1CCN(c2cc(NCCN3CCCC3)c3c4c(onc24)-c2ccccc2C3=O)CC1 | 4.34 µM | 20.8 µM | 8.32 µM | 3.48 µM | 
17 | CN1CCCN(c2cc(NCCN3CCCC3)c3c4c(onc24)-c2ccccc2C3=O)CC1 | 3.2 µM | 8.26 µM | 9.35 µM | 3.96 µM | 
18 | CCN1CCN(c2cc(Nc3ccc(C)cc3)c3c4c(onc24)-c2ccccc2C3=O)CC1 | > 200 µM | > 200 µM | > 200 µM |  | 
19 | CCN1CCN(c2cc(Nc3ccccc3F)c3c4c(onc24)-c2ccccc2C3=O)CC1 | > 200 µM | > 200 µM | > 200 µM |  | 
20 | CN1CCN(c2cc(NCCN3CCCC3)c3c4c(onc24)-c2ccccc2C3=O)CC1 | 6.23 µM | 13.9 µM | 27.8 µM | 6.89 µM | 
21 | CCN1CCN(c2cc(Nc3ccc(OC)cc3)c3c4c(onc24)-c2ccccc2C3=O)CC1 | > 200 µM | > 200 µM | > 200 µM |  | 
22 | O=C1c2ccccc2-c2onc3c(N4CCN(c5ccccc5)CC4)cc(NCCN4CCCCC4)c1c23 | 5.32 µM | 1.22 µM | 10.4 µM | 2.68 µM | 
23 | CN1CCN(c2cc(NCCN3CCCCC3)c3c4c(onc24)-c2ccccc2C3=O)CC1 | 4.56 µM | 8.37 µM | 8.34 µM | 1.87 µM | 

From ChEMBL document CHEMBL3856284, “Discovery, design and synthesis of 6H-anthra[1,9-cd]isoxazol-6-one scaffold as G9a inhibitor through a combination of shape-based virtual screening and structure-based molecular modification” (Bioorg Med Chem, 2016)
